The results in this text go back to ChEMBL document CHEMBL1142491, “Linking bisphosphonates to the free amino groups in fluoroquinolones: preparation of osteotropic prodrugs for the prevention of osteomyelitis” (J Med Chem, 2008).

In brackets after ≈: the same amount, converted by molar mass. Activity calls are given as the source filed them. The calls are words filed in the database; no cut-off is given here.

For series [1], the system named is Serum. As to the kind of experiment: Stability in 50% human serum assessed as amount of parent drug released from cattle bone meal powder over 24 hrs. Type of series: ADME, cell-free. Summed up:
(§1)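 Washed bone powder carrying bound prodrug resuspended in PBS or 50% (v/v in PBS) human or rat serum, 24 h at 37 °C, then centrifuged. Supernatant extracted with 5 volumes methanol (15 min vortex), spun, dried, redissolved in PBS. Released fluoroquinolone quantified by fluorescence. Limit of detection 0.01%.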

Series [2] can be described thus: Stability in phosphate buffer saline assessed as amount of parent drug released from cattle bone meal powder over 24 hrs. The series is classed as ADME. In short, it runs like this: as §1
Series [3] concerns Serum. The series is described as follows: Stability in 50% rat serum assessed as amount of parent drug released from cattle bone meal powder over 24 hrs. Type of series: ADME, cell-free. Summed up: as §1
Series [4] relates to Staphylococcus aureus. The series is described as follows: Protective effect against Staphylococcus aureus ATCC 13709-induced bone infection in CD rat at 24 mg/kg, iv administered as single dose 1 day before bacterial challenge. The series is classed as functional, organism-based. On the set-up: dose 24 mg/kg. In short, it runs like this:
(§2)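 S. aureus ATCC 13709 inoculum from frozen stock. Rats given intratibial 5% sodium morrhuate then about 5 × 10^5 CFU. Single IV bolus in saline, at the stated time relative to infection. Sacrificed 24 h post-infection. Tibiae milled and plated; mean log CFU/g bone ± SD. Detection limit 2 log CFU/g. Dunnett's test vs untreated, P<0.05.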

For series [5], the system named is Staphylococcus aureus. As to the kind of experiment: Antibacterial activity against Staphylococcus aureus ATCC 13709 after 24 hrs by microdilution method. The series is classed as functional. The conditions noted are these: ATCC 13709, 24 h. Summed up:
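MIC by broth microdilution per CLSI guidelines (M7 A7) against S. aureus ATCC 13709.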

In another series the test system is Bone. As to the kind of experiment: Binding affinity to bone assessed as drug level bound to cattle bone meal powder by fluorescence assay. The series is classed as tissue-based. Further details: concentration or dose not given beside the values. The settings on record: Bos taurus; Bone element. Summed up: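 Compound dissolved in PBS, added at 1 mg/mL final to bone meal powder slurry (10 mg/mL in PBS), 37 °C for 1 h. Spun 13 000 rpm 2 min. Bound amount taken as input minus amount in supernatant, measured by fluorescence. Limit of detection 0.01%.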

Series [6] relates to Staphylococcus aureus. The series is described as follows: Protective effect against Staphylococcus aureus ATCC 13709-induced bone infection in CD rat at 42 mg/kg, iv administered as single dose 2 days before bacterial challenge. The series is classed as functional, organism-based. On the set-up: dose 42 mg/kg. In short, it runs like this: as §2
The test system of series [7] is Staphylococcus aureus. The series is described as follows: Protective effect against Staphylococcus aureus ATCC 13709-induced bone infection in CD rat at 20.8 mg/kg, iv administered as single dose 1 day before bacterial challenge. Type of series: functional, organism-based. Further details: dose 20.8 mg/kg. In short, it runs like this: as §2
In series [8] the test system is Staphylococcus aureus. The series is described as follows: Protective effect against Staphylococcus aureus ATCC 13709-induced bone infection in CD rat at 20 mg/kg, iv administered as single dose 2 days before bacterial challenge. Type of series: functional, organism-based. On the set-up: dose 20 mg/kg. Summed up: as §2
For series [9], the system named is Staphylococcus aureus. As to the kind of experiment: Protective effect against Staphylococcus aureus ATCC 13709-induced bone infection in CD rat at 10 mg/kg, iv administered as single dose 1 hr after bacterial challenge. Type of series: functional, organism-based. On the set-up: dose 10 mg/kg. Summed up: as §2

What is called MIC is the lowest concentration that inhibits growth of the organism. `COc1c(N2C[C@@H]3CCCN(C(=O)CC(P(=O)(O)O)P(=O)(O)O)[C@@H]3C2)c(F)cc2c(=O)c(C(=O)O)cn(C3CC3)c12`: the Activity turned out to be 0.01% in the series on Serum [1], 0.01% in [2], 0.01% in the series on Serum [3] and 99.9% in the series on Bone. Also, the outcome with Staphylococcus aureus [4] was inactive. The same compound came in with an MIC against Staphylococcus aureus [5] greater than 4 µg/mL.

Consider `COc1c(N2C[C@@H]3CCCN(C(=O)OC(C)OC(=O)CCCC(=O)NC(P(=O)(O)O)P(=O)(O)O)[C@@H]3C2)c(F)cc2c(=O)c(C(=O)O)cn(C3CC3)c12` (some centres not stated), for which the Activity in the series with Serum [1] was determined as 1.8%; in series [2] it was 1.2%; in the series on Serum [3] it was 1.4%; with Bone, 93.9%. In the series on Staphylococcus aureus [5], this compound showed a minimal inhibitory concentration (MIC) greater than 4 µg/mL.

Consider `COc1c(N2C[C@@H]3CCCN(CC(P(=O)(O)O)P(=O)(O)O)[C@@H]3C2)c(F)cc2c(=O)c(C(=O)O)cn(C3CC3)c12`, for which the Activity in the series on Serum [1] turned out to be 0.01%; in series [2], 0.01%; in the series on Serum [3] it was 0.01%; with Bone it was 92.2%. For the same compound, the MIC against Staphylococcus aureus [5] is greater than 4 µg/mL.

The compound `COc1c(N2CCN(C(=O)CC(C)(C)c3cc(P(=O)(O)CP(=O)(O)O)ccc3OP(=O)(O)O)C(C)C2)c(F)cc2c(=O)c(C(=O)O)cn(C3CC3)c12` (configuration not stated) had an MIC in the series with Staphylococcus aureus [5] greater than 4 µg/mL. Further, the Activity in the series with Bone was 0.01%.

For `COc1c(N2CCN(C(=O)OCOC(=O)CCC(P(=O)(O)O)P(=O)(O)O)C(C)C2)c(F)cc2c(=O)c(C(=O)O)cn(C3CC3)c12` (configuration not stated), the Activity with Serum [1] was found to be 21.2%; in series [2] it was 13.4%; in the series with Serum [3] it was 25.4%; with Bone, 86.4%. In addition, the outcome in the series with Staphylococcus aureus [6] was Active. Also, the MIC against Staphylococcus aureus [5] was found to be 0.5 µg/mL (≈ 0.736 µM).

For `COc1c(N2CCN(C(=O)OC(C)OC(=O)CCCC(P(=O)(O)O)P(=O)(O)O)C(C)C2)c(F)cc2c(=O)c(C(=O)O)cn(C3CC3)c12` (configuration not stated), the Activity with Serum [1] came to 0.9%; in series [2], 0.7%; with Serum [3], 0.7%; in the series with Bone, 88.4%. Besides, in the series with Staphylococcus aureus [5], the MIC is greater than 4 µg/mL.

In the case of `O=C(O)c1cn(C2CC2)c2cc(N3CCN(CC(P(=O)(O)O)P(=O)(O)O)CC3)c(F)cc2c1=O`, the Activity was found to be 0.01% in the series with Serum [1], 0.01% in series [2], 0.01% in the series on Serum [3] and 99.6% with Bone. This compound had an MIC in the series on Staphylococcus aureus [5] greater than 4 µg/mL.

Turning to `COc1c(N2CCN(C(=O)CC(P(=O)(O)O)P(=O)(O)O)C(C)C2)c(F)cc2c(=O)c(C(=O)O)cn(C3CC3)c12` (configuration not stated), the Activity with Serum [1] worked out at 0.01%; in [2] it was 0.01%; in the series with Serum [3], 0.01%; with Bone, 98.2%. In the series with Staphylococcus aureus [5], this compound came in with a minimum inhibitory concentration (MIC) greater than 4 µg/mL.

Take `COc1c(N2CCN(CCC(=O)c3ccc(OCCCC(P(=O)(O)O)P(=O)(O)O)cc3)C(C)C2)c(F)cc2c(=O)c(C(=O)O)cn(C3CC3)c12` (configuration not stated): the Activity with Serum [1] is 4.3%; in series [2] it was 2.3%; in the series on Serum [3], 4.2%; with Bone it was 94.7%. Further, the result with Staphylococcus aureus [7] was Active. In addition, the minimum inhibitory concentration (MIC) against Staphylococcus aureus [5] came to 0.12 µg/mL (≈ 0.162 µM).

Regarding `O=C(O)c1cn(C2CC2)c2cc(N3CCNCC3)c(F)cc2c1=O` [CIPROFLOXACIN], the Activity in the series on Bone was determined as 0.01%.

Consider `COc1c(N2CCN(Cc3oc(=O)oc3-c3ccc(P(=O)(O)CP(=O)(O)O)cc3)C(C)C2)c(F)cc2c(=O)c(C(=O)O)cn(C3CC3)c12` (configuration not stated), for which the Activity amounted to 22.8% with Serum [1], 7.5% in series [2], 30% in the series with Serum [3] and 63.7% in the series on Bone. Moreover, in the series on Staphylococcus aureus [5], the minimal inhibitory concentration (MIC) was less than 0.12 µg/mL.

On to `COc1c(N2CCN(C(=O)OC(C)OC(=O)CCCC(=O)NC(P(=O)(O)O)P(=O)(O)O)C(C)C2)c(F)cc2c(=O)c(C(=O)O)cn(C3CC3)c12` (configuration not stated), for which the Activity with Serum [1] came to 2.4%; in series [2], 1.5%; with Serum [3], 1.8%; with Bone, 94.3%. Further, the MIC with Staphylococcus aureus [5] was greater than 4 µg/mL.

Turning to `COc1c(N2CCN(C(=O)CC(C)(C)c3cc(P(=O)(O)CP(=O)(O)O)ccc3OC(=O)C(C)C)C(C)C2)c(F)cc2c(=O)c(C(=O)O)cn(C3CC3)c12` (configuration not stated), the Activity with Serum [1] worked out at 3.6%; in series [2], 0.8%; in the series with Serum [3] it was 6.1%; with Bone it was 76%. This compound had a minimum inhibitory concentration (MIC) in the series on Staphylococcus aureus [5] greater than 4 µg/mL.

`COc1c(N2CCNC(C)C2)c(F)cc2c(=O)c(C(=O)O)cn(C3CC3)c12` (configuration not stated) [GATIFLOXACIN]: the result in the series on Staphylococcus aureus [8] was inactive. The lowest concentration to inhibit growth with Staphylococcus aureus [5] (MIC) was 0.06 µg/mL (≈ 0.16 µM). Moreover, the Activity with Bone came out at 0.01%.

In the case of `COc1c(N2C[C@@H]3CCCN[C@@H]3C2)c(F)cc2c(=O)c(C(=O)O)cn(C3CC3)c12` [MOXIFLOXACIN], the result with Staphylococcus aureus [9] was Active. 0.03 µg/mL (≈ 0.0747 µM) was the least that counted as inhibitory against Staphylococcus aureus [5] (MIC). The Activity in the series with Bone was 0.01%.

For `COc1c(N2CCN(C(=O)CC(C)(C)c3cc(P(=O)(O)CP(=O)(O)O)ccc3OC(C)=O)C(C)C2)c(F)cc2c(=O)c(C(=O)O)cn(C3CC3)c12` (configuration not stated), the Activity with Serum [1] worked out at 3.7%; in series [2] it was 5.4%; with Serum [3], 6.2%; with Bone it was 36.6%. This compound also yielded an MIC with Staphylococcus aureus [5] greater than 4 µg/mL.
